According to ChEMBL document CHEMBL2434859, “Targeting botulinum A cellular toxicity: a prodrug approach” (J Med Chem, 2013):
The source made the active and inactive calls. The calls are words filed in the database; no cut-off is given here.

What was measured:
[1] = Cellular uptake in golgi apparatus of mouse Neuro2a cell assessed as release of AMC and 1-adamantylacetohydroxamic acid at 50 uM after 3 hrs by Alexa Fluor 488-conjugated wheat germ agglutinin/TOTO-3 staining-based laser scanning confocal microscopic analysis; type: ADME
[2] = Prodrug conversion in mouse Neuro2a cells assessed as release of AMC and 1-adamantylacetohydroxamic acid at 50 uM after 3 hrs by Alexa Fluor 488-conjugated wheat germ agglutinin/TOTO-3 staining-based laser scanning confocal microscopic analysis; type: ADME, cell-based; conditions: n2a
[3] = Half life in culture media at 10 to 100 uM by LC/MS analysis; type: physicochemical; conditions: for t1/2: 100 µM
Procedure, shortened: (§1)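 Compound at 10–100 μM (1% DMSO) was held in PBS pH 7.4 or neurobasal medium. Aliquots were taken at timed intervals; medium samples were quenched in cold acetonitrile. A deuterated internal standard (1 μM) was added, and samples were read by LC/MS (C8, SIM) against calibration curves. Half-life came from an exponential decay fit.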

[4] = target: Botulinum neurotoxin type A (Clostridium botulinum (strain Hall / ATCC 3502 / NCTC 13319 / Type A)) (UniProt P0DPI1); assay: (§2) Inhibition of Clostridium botulinum A Hall BoNT LC/A in human induced pluripotent stem cell-derived neurons assessed as inhibition of intracellular SNAP-25 cleavage after 8 hrs by Western blot analysis; type: cell-based; conditions: Clostridium botulinum A str. Hall
Botulinum neurotoxin type A (Clostridium botulinum (strain Hall / ATCC 3502 / NCTC 13319 / Type A)), sequence (P0DPI1 2-448 limits assumed): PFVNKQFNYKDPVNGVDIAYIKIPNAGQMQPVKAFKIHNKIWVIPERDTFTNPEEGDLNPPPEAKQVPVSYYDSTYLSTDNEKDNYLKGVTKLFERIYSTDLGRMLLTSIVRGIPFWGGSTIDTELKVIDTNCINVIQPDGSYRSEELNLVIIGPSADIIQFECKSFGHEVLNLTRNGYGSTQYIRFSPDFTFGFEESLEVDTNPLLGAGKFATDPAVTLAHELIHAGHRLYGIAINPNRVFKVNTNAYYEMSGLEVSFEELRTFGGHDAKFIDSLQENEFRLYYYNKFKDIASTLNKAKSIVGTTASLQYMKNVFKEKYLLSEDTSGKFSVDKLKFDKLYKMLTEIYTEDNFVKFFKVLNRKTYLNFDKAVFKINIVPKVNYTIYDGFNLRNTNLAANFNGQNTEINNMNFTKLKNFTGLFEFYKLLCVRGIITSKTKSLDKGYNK

[5] = Cytotoxicity against human induced pluripotent stem cell-derived neurons assessed as SNAP-25 level at 25 uM after 8 hrs by Western blot analysis; conditions: induced pluripotent stem cell-derived neuron
[6] = Half life in PBS buffer at 10 to 100 uM by LC/MS analysis; type: physicochemical; procedure, shortened: as §1
[7] = target: Botulinum neurotoxin type A (Clostridium botulinum (strain Hall / ATCC 3502 / NCTC 13319 / Type A), UniProt P0DPI1); assay: as §2; type: cell-based, Clostridium botulinum A str. Hall
Botulinum neurotoxin type A, sequence (P0DPI1 2-448 limits assumed): as above

[8] = target: Botulinum neurotoxin type A (Clostridium botulinum (strain Hall / ATCC 3502 / NCTC 13319 / Type A)) (UniProt P0DPI1); assay: Inhibition of Clostridium botulinum A Hall BoNT LC/A in human induced pluripotent stem cell-derived neurons assessed as inhibition of intracellular SNAP-25 cleavage after 8 hrs by Western blot analysis in presence of 0.01% Tween-80; type: cell-based; conditions: Clostridium botulinum A str. Hall
[9] = target: Botulinum neurotoxin type A (Clostridium botulinum (strain Hall / ATCC 3502 / NCTC 13319 / Type A)) (UniProt P0DPI1); assay: Inhibition of Clostridium botulinum A Hall BoNT LC/A in human induced pluripotent stem cell-derived neurons assessed as inhibition of intracellular SNAP-25 cleavage at 25 uM after 8 hrs by Western blot analysis relative to control; type: cell-based; conditions: Clostridium botulinum A str. Hall

Row | SMILES | t1/2 [3] [h] | t1/2 [6] [h] | EC50 ([7]; read-out: EC50) [µM] | other results
1 | Cc1cc(=O)oc2cc(NC(=O)ONC(=O)CC34CC5CC(CC(C5)C3)C4)ccc12 |  |  |  | Drug uptake [1]: Active; Drug metabolism [2]: Active; half-life at up to 100 µM ([3]; culture media): 4.5 h; inhibition [4]: Active
2 | O=C(CC12CC3CC(CC(C3)C1)C2)N(O)C(=O)NCc1ccccc1 |  |  |  | Activity [5]: Toxic
3 | O=C(CC12CC3CC(CC(C3)C1)C2)NOC(=O)N1CCOCC1 | 33 | 48 | 37 | 
4 | O=C(CC12CC3CC(CC(C3)C1)C2)NOC(=O)Nc1ccc(F)cc1 | 0.62 | 0.9 | > 100 | 
5 | COc1cc(NC(=O)ONC(=O)CC23CC4CC(CC(C4)C2)C3)cc(OC)c1 | 1.6 | 1.2 | > 100 | 
6 | COc1ccc(NC(=O)ONC(=O)CC23CC4CC(CC(C4)C2)C3)cc1 | 0.85 | 1.1 | > 100 | 
7 | O=C(CC12CC3CC(CC(C3)C1)C2)NOC(=O)NCc1ccccc1 | 14.6 | 17.6 | 20 | inhibition [8]: Active; inhibition [4]: Dose-dependent effect; inhibition [9]: 50%
8 | CN(C)C(=O)ONC(=O)CC12CC3CC(CC(C3)C1)C2 | 61 | 149 | > 100 | 
9 | O=C(CC12CC3CC(CC(C3)C1)C2)NOC(=O)Nc1ccccc1 | 0.76 | 1.1 | > 100 | 
10 | CC1(C)ON=C(CC23CC4CC(CC(C4)C2)C3)O1 | 10.2 | 3.3 | > 100 | 
11 | CC(C)(C)NC(=O)ONC(=O)CC12CC3CC(CC(C3)C1)C2 |  | 72 |  | EC50 [7]: ND(toxic)
12 | COc1ccc(CNC(=O)ONC(=O)CC23CC4CC(CC(C4)C2)C3)cc1 | 11.2 | 14 | 42 | 
13 | O=C(CC12CC3CC(CC(C3)C1)C2)NOC(=O)NCc1ccc(F)cc1 | 11.5 | 11.5 | 27 | 
14 | COCCN(CCOC)C(=O)ONC(=O)CC12CC3CC(CC(C3)C1)C2 | 48 | 164 | > 100 | 
15 | CCNC(=O)ONC(=O)CC12CC3CC(CC(C3)C1)C2 | 15.1 | 27.6 | > 100 | 
